Bioassay records: PubChem, several laboratories
SKKanGAS inh: blocks kanamycin growth of S. pyogenes SKKanGAS strain | actives 1.3% (n = 300,000) | BacTiter-Glo, 6 h | inhibition, % at 7.5 µM;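 active = mean replicate score, as percent of positive control median, at least 50; inconclusive = mean below 50 but one replicate at or above 50; inactive = mean and every replicate below 50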;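 note: strain carries kanamycin resistance gene driven by streptokinase promoter and grows in 40 µg/ml kanamycin; loss of luminescence reflects streptokinase promoter inhibition or plain growth inhibition; 0% = median of DMSO wells and 100% = positive control at its reference dose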
Beta apoptosis: beta cell apoptosis inhibition. INS-1E cytokine-induced death, ATP luminescence, 48 h; percent of positive-control rescue, neutral wells zero. protection from apoptosis, % (concentration not given with the values). actives 0.8% (n = 300,000);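 active = Every replicate reaches about 75%, or at least half do and their mean reaches it too, limit read from the data; inconclusive = At least half of replicates reach the limit but their mean does not; inactive = Under half of replicates reach the limit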;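 note: 0% = cytokine-treated negative control wells and 100% = positive control rescue; higher means more ATP so stronger rescue from cytokine killing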
CHOP UPR activ: activators of apoptotic arm of unfolded protein response (CHOP). activation, % at 10 µM. actives 0.34% (n = 330,000). CHO-CHOP luciferase reporter, UPR activation, luminescence; percent of tunicamycin response over DMSO baseline;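 active = at 10 µM dose, activation of 40% or more, normalized to positive control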;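 note: 100% = tunicamycin at 10 µg/mL and 0% = DMSO alone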
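Dosing – one dose, 10 µM in 0.5% DMSO · System – CHO-CHOP cells, stable luciferase reporter of PERK-eIF2a-CHOP signalling · Input – 500 cells/well · Control set – tunicamycin 10 µg/mL final as positive, DMSO-only wells as negative · Timing – 6 h compound treatment, 37 °C · Measure – % activation vs tunicamycin · Technique – luminescence read with Steady-Glo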
CSC inhib: cancer stem cell inhibition; cancer stem cell-like cells viability, luminescence; inhibition, % at 7.5 µM; actives 1.1% (n = 300,000); AID 2717; in the data active = inhibition above about 75%; inconclusive = no clear call, values can overlap the other calls; tested in HMLE shEcad cells
UPR XBP1 act: activators of adaptive arm of unfolded protein response (XBP1); CHO-XBP1 luciferase reporter, IRE1-XBP1 UPR activation, luminescence; percent of tunicamycin response, DMSO as zero; activation, % at 20 µM; actives 0.33% (n = 330,000);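 active = versus positive control, 20 µM dose yields 30% or more activation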;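 note: 100% = tunicamycin at 10 µg/mL and 0% = DMSO only wells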
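Material: CHO cell line with stable XBP1 luciferase reporter; buffer or medium: F12 medium containing 10% fetal bovine serum; compound: single point, 20 µM final compound, 1% DMSO; incubation: 6 h treatment, 37 °C; measured by: glow luminescence from Steady-Glo reagent; evaluation: activation, % of tunicamycin; control set: tunicamycin high, DMSO low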
Mdm2 MdmX PPI: inhibitors of human Mdm2/MdmX interaction. actives 3% (n = 330,000). inhibition, % at 8 µM. SaOS-2 split-luciferase Mdm2/MdmX complementation, luminescence. O15151+Q00987;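 active = inhibition of at least 50% at 8 µM in the primary screen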
UPR CHOP confirm: apoptotic UPR (CHOP) activation, confirmed. shares compounds with CHOP UPR activ. CHO-CHOP cells, CHOP-luciferase reporter luminescence; percent of tunicamycin response, DMSO as zero. activation, % at 10 µM. actives 64% (n = 1,000). AID 463112; in the data active = activation above about 33%;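 note: 0% = DMSO wells and 100% = tunicamycin 10 µg/mL wells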
UPR XBP1 confirm: adaptive UPR (XBP1) activation, confirmed; shares compounds with UPR XBP1 act; CHO-XBP1 IRE1-XBP1 luciferase reporter, luminescence; activation, % at 20 µM; actives 63% (n = 1,000); AID 485299;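 active = reporter signal at least 30% of the positive control's activation in two or more of four replicate wells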;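 note: plate controls were DMSO negative control for no effect and tunicamycin 10 µg/mL positive control for full effect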
Mdm2-MdmX conf: confirmation of human Mdm2/MdmX interaction inhibitors | shares compounds with Mdm2 MdmX PPI | Mdm2-MdmX binding, luminescent assay | inhibition, % at 8 µM | actives 55% (n = 10,000) | AID 489028; in the data active = inhibition above about 40%
Full FLuc ctr: counter-screen for Mdm2/MdmX inhibitors: full-length luciferase; shares compounds with Mdm2 MdmX PPI; AID 504607; inhibition, % at 8 µM; actives 77% (n = 6,200); SaOS-2 full-length luciferase counterscreen, luminescence;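 active = mean inhibition at 8 µM reaching about 37%, which flags the compound as non-specific, limit read from the data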;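 note: p53-null SaOS-2 cells with luciferase driven by a doxycycline-inducible promoter; compound on cells about two nights before reading with doxycycline added after day one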
Active calls of the source: *; ? = inconclusive; . = no result given. A selection: hits, their analogues and other compounds. The true share with any hit is near 4.8%.

SMILES	SKKanGAS inh	Beta apoptosis	CHOP UPR activ	CSC inhib	UPR XBP1 act	Mdm2 MdmX PPI	UPR CHOP confirm	Mdm2-MdmX conf	Full FLuc ctr	others
COc1ccc(-c2noc(CCC(=O)N3CCN(c4cccc(Cl)c4)CC3)n2)cc1	.	.	0	.	-1	30	.	.	.
CCN(CC)S(=O)(=O)c1ccc(C(=O)Nc2nnc(NC(=S)Nc3ccccc3)s2)cc1	32	0	-2	70	0	45	.	.	.
COc1cc([C@H]2c3[nH]c4ccccc4c3C[C@H]3C(=O)N4[C@@H](c5cc(OC)c(OC)c(OC)c5)c5[nH]c6ccccc6c5C[C@H]4C(=O)N23)cc(OC)c1OC	15	13	88*	-6	153*	79*	109*	29	.	UPR XBP1 confirm=118*
COc1ccc(/C=C(\C#N)C(=O)NCCc2ccccc2)cc1OCc1ccccc1	9	-3	0	16	-2	20	.	.	.
O=C1CN(C(=O)N[C@@H](Cc2ccccc2)C(=O)N[C@H](C(=O)O)c2ccccc2)c2ccccc2N1	-1	-6	1	-14	-5	20	.	.	.
COc1cc(CNCc2cc(OC)c(OC)c(OC)c2)cc(OC)c1	4	9	0	-5	-3	18	.	.	.
Oc1cc(-c2cccnc2)cc2cccnc12	.	11	96*	46	46*	76*	74*	50*	14	UPR XBP1 confirm=34*
CCOC(=O)CSc1cccc2cccnc12	2	16	231*	37	5	77*	202*	14	.
COc1cc(-c2cc(C(=O)Nc3ccccc3N3CCOCC3)c3ccccc3n2)cc(OC)c1OC	38	14	-1	-2	1	46	.	.	.
c1ccc(CNc2nc(-c3ccccn3)nc3ccccc23)cc1	93*	106*	40*	50	13	78*	15	78*	23
COc1ccc(C(=O)/C=C/c2cccc(OCc3ccccc3)c2)cc1CSCC(=O)O	38	0	1	13	-4	37	.	.	.
CCc1ccc(NC(=O)COc2ccc(/C=C(/C#N)c3nc4ccccc4[nH]3)cc2OC)cc1	5	.	172*	4	192*	100*	1	81*	53*	UPR XBP1 confirm=-2
CCc1nnc(NC(=O)c2nc(S(=O)(=O)Cc3cccc(C)c3)ncc2Cl)s1	2	-30	72*	110*	-11	100*	30	99*	51*
Cc1nc(NC(=O)/C=C/c2ccccc2)n[nH]1	0	-37	44*	45	-1	56*	35*	40*	33
CCOC(=O)C1=C(C)OC(N)=C(C#N)C1c1cc(OC)c2c(c1)OCO2 (stereo not drawn)	2	-8	-3	-3	-3	-1	.	.	.
Cc1c(C#N)c(NC(=O)CCl)n(Cc2cccs2)c1C	1	6	87*	-1	-2	94*	71*	76*	38*
COc1cc(OC)cc(C(=O)NNC(=O)CCC(=O)c2cccs2)c1	-6	-5	0	.	-2	17	.	.	.
O=C(COC(=O)c1cn(-c2ccccc2)nc1-c1ccc(F)cc1)Nc1ncc(Cl)cc1Cl	7	-4	1	-1	-3	15	.	.	.
COc1ccccc1N(CC(=O)N1CCN(c2ccccc2)CC1)S(=O)(=O)c1ccc(C)cc1	3	.	1	-3	-3	-7	.	.	.
Cc1c(C#N)c(NC(=O)CCl)n(Cc2ccccc2)c1C	11	3	113*	33	-5	94*	57*	86*	38*
COc1ccccc1C(=O)Nc1ccc2nc3n(c(=O)c2c1)CCCC3	-1	3	0	-1	-2	-7	.	.	.
COc1ccc(CCN2CCC(Nc3nc4ccccc4n3Cc3ccc(F)cc3)CC2)cc1	1	26	56*	56	4	99*	44*	91*	47*
COc1c(Cl)cc(Cl)cc1/C=C/C(=O)c1ccc(NC(=O)c2cccs2)cc1	26	23	55*	103*	12	99*	247*	95*	59*
CCS(=O)(=O)c1nc(S(=O)(=O)c2ccc(C)cc2)c(N2CCN(CCO)CC2)s1	12	-7	1	-16	-2	-3	.	.	.
ClC1=C(Cl)C(Cl)=C(Cl)C1=C/C=C/c1ccccc1	36	116*	55*	103*	30	100*	29	99*	8
SMILES	SKKanGAS inh	Beta apoptosis	CHOP UPR activ	CSC inhib	UPR XBP1 act	Mdm2 MdmX PPI	UPR CHOP confirm	Mdm2-MdmX conf	Full FLuc ctr	others
O=C(O)c1ccc(CSc2nc3ccccc3c(=O)n2-c2ccccc2)cc1	6	2	0	3	-3	-14	.	.	.
Cc1ccc(-c2nn3c(C)nnc3s2)cc1NC(=O)c1ccc(-c2ccc(Cl)cc2Cl)o1	.	.	46*	7	51*	80*	35*	25	.
COc1cccc(-c2c(-c3cc(OC)cc(OC)c3)n(C)c3ccc(-c4cnc(N5CCOCC5)nc4)cc23)c1	.	-3	104*	42	124*	71*	28	-6	.	UPR XBP1 confirm=93*
Cc1ccc2c(c1)C(c1ccc([N+](=O)[O-])cc1)=NNC(c1ccc(Br)cc1)=N2	13	11	75*	14	84*	71*	25	-3	.	UPR XBP1 confirm=74*
CC(C)c1cccc(-c2ccc3c(c2)S(=O)(=O)c2cccc(C(=O)NCc4ccccc4Cl)c2C3=O)c1	.	-4	49*	31	99*	89*	34*	16	.	UPR XBP1 confirm=109*
CCN(CC)CCN(Cc1cc2cc3c(cc2[nH]c1=O)OCO3)C(=S)NC	6	-4	1	-5	-1	17	.	.	.
CCOc1cccc(C(=O)Nc2cccc(-c3nnc(-c4ccc(C)cc4)o3)c2)c1	-6	13	136*	69	162*	84*	54*	8	.	UPR XBP1 confirm=160*
COc1ccc(-c2cc(C(F)(F)F)nc(S(=O)(=O)CCCC(=O)Nc3cccc(O)c3)n2)cc1OC	7	.	55*	.	6	73*	22	36	.
Cc1ccc(NC(=O)c2ccc(N/N=C/c3cccc(O)c3)c([N+](=O)[O-])c2)cc1	18	63	63*	48	51*	77*	52*	48*	76*	UPR XBP1 confirm=39*
